Laboratory results as given in article PMC3889329 (Diabetes Therapy, 2013).

What was measured:
[1] = system: patients with type 2 diabetes mellitus; assay: Fasting plasma glucose; assay type: in vivo, human; settings: day 10, 1 day after the last dose
Outline: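 Fasting plasma glucose was measured after a 10 h overnight fast. Dosing was oral, once daily with 240 mL water: a single dose on day 1, none on day 2, then daily on days 3–9. Patients were randomized 3:1 to test compound or placebo within each dose group (2.5, 10, 25, 100 mg; n = 12 per group). Descriptive statistics used the treated set (n = 48).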

[2] = Pharmacokinetics in plasma and urine; assay type: in vivo, human
Outline: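 Plasma was sampled pre-dose on days −2, −1, 1, 2, 3 and 5–9, up to 48 h after the day 1 single dose and up to 72 h after the day 9 dose. Urine was collected on days 1 and 9. Analysis was by HPLC–MS/MS (LLOQ 1.11 nmol/L plasma, 4.44 nmol/L urine). AUC used linear-up/log-down trapezoids. Steady state was assessed from day 5–9 troughs with a log-scale repeated-measures model. n = 36.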

[3] = system: patients with type 2 diabetes mellitus; assay: Derived creatinine clearance; assay type: in vivo, human
Outline: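 Derived creatinine clearance was calculated from urinary creatinine concentration and volume in timed urine fractions, together with plasma creatinine. It is expressed as […] and given as change from baseline. Dosing was oral, once daily with 240 mL water: a single dose on day 1, then daily on days 3–9.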

[4] = system: patients with type 2 diabetes mellitus; assay: Safety and tolerability; assay type: in vivo, human; settings: for Diarrhea / Headache / Hypoglycemia / Patients with any AE / Pruritus: N = 9
Outline: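 This was a double-blind, multiple rising dose trial with patients randomized 3:1 to active or placebo per dose group. Oral dosing was once daily: a single dose on day 1, then days 3–9. Adverse events were recorded, and relatedness was investigator-defined. Hypoglycemia was defined as blood glucose <3.5 mmol/L. An end-of-study examination was done on days 15–21. Analysis was descriptive, randomized set (n = 48).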

[5] = system: patients with type 2 diabetes mellitus; assay: Weighted mean daily glucose; assay type: in vivo, human; settings: for Mean MDG, mean (least squares) change from baseline to day 8: baseline day −2
Outline: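 Eight-point weighted mean daily glucose was calculated as the 24 h glucose AUEC0–24 divided by 24 h. It was measured under standardized meals without OGTT on day −2 (baseline) and day 8, after multiple once-daily oral doses. Change from baseline is given as least squares means. Analysis used the treated set.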

[6] = system: patients with type 2 diabetes mellitus; assay: Urinary glucose excretion; assay type: in vivo, human; settings: day 1
Outline: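 All urine was collected over 24 h on days −2, −1, 1, 8 and 9, extended to 48 h after day 1 and 72 h after day 9. Ae0–24 was measured after a single dose with OGTT (75 g glucose, day 1) and after multiple daily doses, fasting (day 8) or with OGTT (day 9). Results are mean (SD) for the treated set.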

[7] = system: patients with type 2 diabetes mellitus; assay: Laboratory electrolyte and lipid measurements; assay type: in vivo, human; settings: normalized to a standard reference range
[8] = system: SGLT2; settings: in vitro, cited from earlier work
[9] = system: patients with type 2 diabetes mellitus; assay: Oral glucose tolerance test, glucose AUEC1-5; assay type: in vivo, human; settings: for Glucose AUEC1–5, change from baseline to day 9: baseline day −1
Outline: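 For the OGTT, 75 g glucose solution was given after an overnight fast on days −1, 1 and 9, with the test compound or placebo given orally once daily. Glucose AUEC was calculated over 1–5 h after OGTT. Change is from baseline on day −1. Patients were randomized 3:1 to active or placebo per dose group. Analysis was descriptive.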

[10] = system: healthy volunteers; settings: single oral doses; cited from earlier work
[11] = system: SGLT1; settings: in vitro; cited from earlier work

SMILES: OC[C@H]1O[C@@H](c2ccc(Cl)c(Cc3ccc(O[C@H]4CCOC4)cc3)c2)[C@H](O)[C@@H](O)[C@@H]1O [Empagliflozin]
- FPG lower than on day 1 [1]: at least 14%
- Accumulation at steady state ([2]; 2.5–100 mg qd): up to 23%
- half-life ([2]; human, plasma, oral, Mean t 1/2 at steady state, day 9, range over 2.5–100 mg qd): 10.3 to 18.8 h
- Tmax ([2]; human, plasma, po): 1.5 to 3 h
- Steady state reached by ([2]; repeated once-daily dosing, trough concentrations days 5–8): ≤ 5 days
- Change from baseline in derived creatinine clearance, mean (SD) ([3]; 2.5 mg qd, 16 h): −57.0 (59.4) mL/min 1.73 m^2
- Change from baseline in derived creatinine clearance, mean (SD) ([3]; 2.5 mg qd, 166 h, n = 7): 360 (620) mL/min 1.73 m^2
- Change from baseline in derived creatinine clearance, mean (SD) ([3]; 2.5 mg qd, 184 h): −20.3 (59.2) mL/min 1.73 m^2
- Change from baseline in derived creatinine clearance, mean (SD) ([3]; 10 mg qd, 16 h): −28.7 (34.2) mL/min 1.73 m^2
- Change from baseline in derived creatinine clearance, mean (SD) ([3]; 10 mg qd, 166 h): 12.8 (54.7) mL/min 1.73 m^2
- Change from baseline in derived creatinine clearance, mean (SD) ([3]; 10 mg qd, 184 h): −38.4 (36.4) mL/min 1.73 m^2
- Change from baseline in derived creatinine clearance, mean (SD) ([3]; 25 mg qd, 16 h): −89.2 (43.2) mL/min 1.73 m^2
- Change from baseline in derived creatinine clearance, mean (SD) ([3]; 25 mg qd, 166 h): −40.3 (61.7) mL/min 1.73 m^2
- Change from baseline in derived creatinine clearance, mean (SD) ([3]; 25 mg qd, 184 h): −52.4 (45.5) mL/min 1.73 m^2
- Change from baseline in derived creatinine clearance, mean (SD) ([3]; 100 mg qd, 16 h): −21.0 (59.3) mL/min 1.73 m^2
- Change from baseline in derived creatinine clearance, mean (SD) ([3]; 100 mg qd, 166 h): −10.6 (58.0) mL/min 1.73 m^2
- Change from baseline in derived creatinine clearance, mean (SD) ([3]; 100 mg qd, 184 h): −14.4 (55.3) mL/min 1.73 m^2
- Diarrhea ([4]; 2.5 mg qd): 2 (22.2) n (%)
- Headache ([4]; 2.5 mg qd): 0 n (%)
- Hypoglycemia ([4]; 2.5 mg qd): 0 n (%)
- Patients with any AE ([4]; 2.5 mg qd): 6 (66.7) n (%)
- Pruritus ([4]; 2.5 mg qd): 1 (11.1) n (%)
- Diarrhea ([4]; 10 mg qd): 0 n (%)
- Headache ([4]; 10 mg qd): 1 (11.1) n (%)
- Hypoglycemia ([4]; 10 mg qd): 2 (22.2) n (%)
- Patients with any AE ([4]; 10 mg qd): 5 (55.6) n (%)
- Pruritus ([4]; 10 mg qd): 0 n (%)
- Diarrhea ([4]; 25 mg qd): 0 n (%)
- Headache ([4]; 25 mg qd): 2 (22.2) n (%)
- Hypoglycemia ([4]; 25 mg qd): 1 (11.1) n (%)
- Patients with any AE ([4]; 25 mg qd): 5 (55.6) n (%)
- Pruritus ([4]; 25 mg qd): 1 (11.1) n (%)
- Diarrhea ([4]; 100 mg qd): 0 n (%)
- Headache ([4]; 100 mg qd): 0 n (%)
- Hypoglycemia ([4]; 100 mg qd): 0 n (%)
- Patients with any AE ([4]; 100 mg qd): 3 (33.3) n (%)
- Pruritus ([4]; 100 mg qd): 0 n (%)
- Frequency of AEs ([4]; all patients receiving empagliflozin): 52.8%
- Patients with hypoglycemic events (blood glucose <3.5 mmol/L) ([4]; all within 5 h of OGTT administration, moderate intensity): Three
- Patients with AE leading to discontinuation of study treatment ([4]; cellulitis, moderate intensity, not believed related to study medication): 1 patient
- Tolerability ([4]; multiple once-daily oral doses 2.5–100 mg): well tolerated
- Fatalities or serious AEs ([4]; treatment period): no fatalities or serious AEs
- Urinary tract or genital tract infections ([4]; treatment period): No urinary tract or genital tract infections were reported
- Mean MDG (SD), Day 8 ([5]; 2.5 mg qd, without OGTT): 134 (42.7) mg/dL
- Mean MDG change from baseline to day 8, difference to placebo ([5]; 2.5 mg qd, without OGTT): −15.5, p < 0.05 mg/dL
- Mean MDG, mean (least squares) change from baseline to day 8 ([5]; 2.5 mg qd, without OGTT): -29.0 mg/dL
- Mean MDG (SD), Day 8 ([5]; 10 mg qd, n = 8, without OGTT): 124 (18.9) mg/dL
- Mean MDG change from baseline to day 8, difference to placebo ([5]; 10 mg qd, without OGTT): −23.5, p < 0.01 mg/dL
- Mean MDG, mean (least squares) change from baseline to day 8 ([5]; 10 mg qd, without OGTT): -37.0 mg/dL
- Mean MDG (SD), Day 8 ([5]; 25 mg qd, without OGTT): 133 (36.2) mg/dL
- Mean MDG change from baseline to day 8, difference to placebo ([5]; 25 mg qd, without OGTT): −15.0, p = 0.052 mg/dL
- Mean MDG, mean (least squares) change from baseline to day 8 ([5]; 25 mg qd, without OGTT): -28.5 mg/dL
- Mean MDG (SD), Day 8 ([5]; 100 mg qd, without OGTT): 154 (17.9) mg/dL
- Mean MDG change from baseline to day 8, difference to placebo ([5]; 100 mg qd, without OGTT): −10.6, p = 0.168 mg/dL
- Mean MDG, mean (least squares) change from baseline to day 8 ([5]; 100 mg qd, without OGTT): -24.1 mg/dL
- Amount of glucose excreted in the urine over 24 h (Ae0–24) ([6]; 2.5 mg single dose, OGTT conditions): 46.3 g
- Increase in UGE with fourfold dose increase from 2.5 to 10 mg ([6]; single dose): more than a twofold increase
- Increase in UGE with fourfold dose increase from 25 to 100 mg ([6]; single dose): ~1.2 fold
- Calcium, mean (SD), last value on treatment ([7]; 2.5 mg qd): 2.3 (0.1) mmol/l
- HDL-cholesterol, mean (SD), last value on treatment ([7]; 2.5 mg qd): 16 (18) mg/dL
- Potassium, mean (SD), last value on treatment ([7]; 2.5 mg qd): 4.2 (0.3) mmol/l
- Sodium, mean (SD), last value on treatment ([7]; 2.5 mg qd): 140 (2) mmol/l
- Total cholesterol, mean (SD), last value on treatment ([7]; 2.5 mg qd): 175 (11) mg/dL
- Triglycerides, mean (SD), last value on treatment ([7]; 2.5 mg qd): 171 (65) mg/dL
- HDL-cholesterol, mean (SD), last value on treatment ([7]; 10 mg qd, N = 8): 31 (18) mg/dL
- Calcium, mean (SD), last value on treatment ([7]; 10 mg qd): 2.3 (0.1) mmol/l
- Potassium, mean (SD), last value on treatment ([7]; 10 mg qd): 4.4 (0.3) mmol/l
- Sodium, mean (SD), last value on treatment ([7]; 10 mg qd): 140 (1) mmol/l
- Total cholesterol, mean (SD), last value on treatment ([7]; 10 mg qd): 171 (25) mg/dL
- Triglycerides, mean (SD), last value on treatment ([7]; 10 mg qd): 114 (42) mg/dL
- Calcium, mean (SD), last value on treatment ([7]; 25 mg qd): 2.3 (0.1) mmol/l
- HDL-cholesterol, mean (SD), last value on treatment ([7]; 25 mg qd): 41 (17) mg/dL
- Potassium, mean (SD), last value on treatment ([7]; 25 mg qd): 4.1 (0.3) mmol/l
- Sodium, mean (SD), last value on treatment ([7]; 25 mg qd): 139 (2) mmol/l
- Total cholesterol, mean (SD), last value on treatment ([7]; 25 mg qd): 174 (13) mg/dL
- Triglycerides, mean (SD), last value on treatment ([7]; 25 mg qd): 89 (26) mg/dL
- Calcium, mean (SD), last value on treatment ([7]; 100 mg qd): 2.3 (0.1) mmol/l
- HDL-cholesterol, mean (SD), last value on treatment ([7]; 100 mg qd): 37 (18) mg/dL
- Potassium, mean (SD), last value on treatment ([7]; 100 mg qd): 4.5 (0.3) mmol/l
- Sodium, mean (SD), last value on treatment ([7]; 100 mg qd): 139 (2) mmol/l
- Total cholesterol, mean (SD), last value on treatment ([7]; 100 mg qd): 174 (11) mg/dL
- Triglycerides, mean (SD), last value on treatment ([7]; 100 mg qd): 97 (27) mg/dL
- pIC50 (SE), inhibition of SGLT2 [8]: 8.5
- IC50 ([8]; read-out: IC50, inhibition of SGLT2): 3.1 nM
- Mean (SD) glucose AUEC1–5, Day 9 ([9]; 2.5 mg qd, after OGTT): 713 (216) mg h/dL
- Glucose AUEC1–5, change from baseline to day 9 ([9]; 2.5 mg qd, after OGTT): 23.1%
- Glucose AUEC1–5, change from baseline to day 9 ([9]; 10 mg qd, after OGTT): 27.5%
- Mean (SD) glucose AUEC1–5, Day 9 ([9]; 10 mg qd, n = 8, after OGTT): 655 (144) mg h/dL
- Mean (SD) glucose AUEC1–5, Day 9 ([9]; 25 mg qd, after OGTT): 679 (109) mg h/dL
- Glucose AUEC1–5, change from baseline to day 9 ([9]; 25 mg qd, after OGTT): 23.0%
- Mean (SD) glucose AUEC1–5, Day 9 ([9]; 100 mg qd, after OGTT): 817 (126) mg h/dL
- Glucose AUEC1–5, change from baseline to day 9 ([9]; 100 mg qd, after OGTT): 22.9%
- Tolerability [10]: well tolerated
- Selectivity for SGLT2 over SGLT1 [11]: > 2,500 fold
